Active and inactive are the calls of the source. No cut-off for these calls is given here. Square brackets hold non-standard residues; d marks the D form. Peptide text beside a SMILES is read from it. Hyp = O=C(O)[C@@H]1C[C@@H](O)CN1; Ahx = NCCCCCC(=O)O
How the values were obtained:
[1] = system: MCF7; test: Antitumor activity against human MCF7 cells xenografted in BALB/c nude mouse assessed as reduction in tumor weight at 12.5 mg/kg, ip administered every 2 days in presence of 12.5 mg/kg JMJD6 inhibitor; assay type: functional, organism-based
How it was run: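 Female BALB/c nude mice given 5 × 10^6 cells sc (MCF7 mice with E2 10^-2 M every 2 days), randomised at ~50 mm3. Peptide 12.5 mg/kg ip (saline) every 2 days, plus JQ1 50 mg/kg ip (DMSO/10% HPBCD 1:10) every 2 days or iJMJD6 12.5 mg/kg ip (DMSO/PBS 1:20). Caliper volume every 2 days; tumours weighed at the end.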

[2] = system: MCF7; test: Inhibition of colony formation in human MCF7 cells at 10 uM incubated for 2 weeks by crystal violet staining based assay; assay type: functional, cell-based
How it was run: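 Cells are seeded at 1 × 10^3/well and treated with peptide (10 μM) for 2 weeks, alone or with JQ1 5 μM, iJMJD6 10 μM, ICI 2.5 μM, or tamoxifen 3 μM (tamoxifen-resistant lines). Colonies are stained with crystal violet, dissolved in 10% acetic acid, and read at 590 nm. Three biological repeats.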

[3] = system: MCF7; test: Inhibition of His-tagged BRD4 ET domain to Flag-tagged JMJD6 (unknown origin) protein-protein interaction in human MCF7 cells assessed as fold decrease in His-tagged BRD4 ET level at 10 uM incubated for 12 hrs by immunoblotting assay (reference value: […]); assay type: cell-based
[4] = Toxicity in BALB/c mouse xenografted with human MCF7 cells assessed as change in heart morphology at 12.5 mg/kg, ip administered every 2 days in presence of 50 mg/kg JQ1; assay type: organism-based; details: in vivo, 48 h
[5] = Toxicity in BALB/c mouse xenografted with human MCF7 cells assessed as change body weight at 12.5 mg/kg, ip administered every 2 days in presence of 50 mg/kg JQ1; assay type: organism-based; details: in vivo, 48 h
[6] = system: Mus musculus; test: Downregulation of JMJD6 mRNA expression in BALB/c mouse tumor xenografted with human MCF7 cells at 25 mg/kg, ip administered every 2 days by RT-qPCR analysis; assay type: functional, organism-based
[7] = Toxicity in BALB/c mouse xenografted with human MDA-MB-231 cells assessed as change in spleen weight at 12.5 mg/kg, ip administered every 2 days in presence of 50 mg/kg JQ1; assay type: organism-based; details: in vivo, 48 h
How it was run: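 Female BALB/c nude mice (4–6 weeks) carried sc MDA-MB-231 xenografts (5 × 10^6 cells) and were randomized at about 50 mm3. Peptide (12.5 mg/kg ip in saline) and JQ1 (50 mg/kg ip, DMSO/10% HPBCD 1:10) were given every 2 days, alone or combined. Body weight was recorded, and heart, liver, spleen, lung and kidney morphology and weight were assessed.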

[8] = system: MCF7; test: Inhibition of cell migration in human MCF7 cells at 10 uM incubated for 24 hrs in presence of fulvestrant by inverted microscopic analysis; assay type: functional, cell-based
How it was run: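 Cells are seeded at 5 × 10^5/well and scratched at 80–90% confluence. They are kept in serum-free medium with peptide (10 μM); partner agents are JQ1 5 μM, iJMJD6 10 μM, or ICI 2.5 μM. Wound area is imaged by inverted microscope at 0 and 12 or 24 h. Wound closure % = (A0−A1)/A0 × 100. Three biological repeats.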

[9] = system: MCF7; test: Inhibition of His-tagged BRD4 ET domain to Flag-tagged JMJD6 (unknown origin) protein-protein interaction in human MCF7 cells assessed as fold decrease in Flag-tagged JMJD6 level at 10 uM incubated for 12 hrs by immunoblotting assay (reference value: […]); assay type: cell-based
[10] = Downregulation of c-Myc protein expression in BALB/c mouse tumor xenografted with human MCF7 cells assessed as fold change in remaining c-Myc level at 25 mg/kg, ip administered every 2 days by immunoblotting analysis; assay type: functional
How it was run: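 Female BALB/c nude mice (4–6 weeks) carry subcutaneous MCF7 or MDA-MB-231 grafts (5 × 10^6 cells). MCF7 mice are brushed with E2 (10–2 M) every 2 days. Dosing starts at ~50 mm3: peptide in normal saline, ip every 2 days. Tumour lysates are immunoblotted with β-actin as loading control; repeated three times.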

[11] = system: MCF7; test: Antiproliferative activity against human MCF7 cells at 10 uM incubated for 1 week in presence of tamoxifen by CellTiter 96 Aqueous One Solution based assay; assay type: functional, cell-based; details: time 1.0 weeks
How it was run: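 Tamoxifen-resistant MCF7 or T47D cells treated with peptide (10 μM) or tamoxifen (3 μM), alone or combined. Viability read by MTS reagent, 1 h at 37 °C, A490.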

[12] = target: T1, von Hippel-Lindau disease tumor suppressor/Bromodomain-containing protein 4 (Homo sapiens) (UniProt O60885+P40337); test: PROTAC activity at VHL/His-tagged BDR4 ET domain (471 to 730 residues) (unknown origin) transfected in MCF7 cells assessed as degradation by measuring fold change in remaining BRD4 level at 10 uM incubated for 24 hrs by immunoblotting analysis (reference value: […]); assay type: cell-based
[13] = target: T1, von Hippel-Lindau disease tumor suppressor/Bromodomain-containing protein 4 (Homo sapiens); test: PROTAC activity at VHL/His-tagged BDR4 ET domain (1047 to 1362 residues) (unknown origin) transfected in MCF7 cells assessed as degradation by measuring fold change in remaining BRD4 level at 20 uM incubated for 24 hrs by immunoblotting analysis (reference value: […]); assay type: cell-based
[14] = target: von Hippel-Lindau disease tumor suppressor/Bifunctional arginine demethylase and lysyl-hydroxylase JMJD6 (Homo sapiens) (UniProt P40337+Q6NYC1); test: PROTAC activity at VHL/JMJD6 in human MCF7 cells assessed as degradation by measuring fold change in remaining JMJD6 level at 10 uM incubated for 24 hrs in presence of TAT by immunoblotting analysis relative to TAT/TAT-PROTAC; assay type: cell-based
How it was run: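 MCF7 cells were left untreated or given TAT, TAT-PROTAC, TAT-PiET or the PROTAC peptide (each 10 μM) for 24 h. Lysates were immunoblotted with β-actin for loading. Three repeats, quantified in the Supporting Table.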

[15] = target: T1, von Hippel-Lindau disease tumor suppressor/Bromodomain-containing protein 4 (Homo sapiens); test: PROTAC activity at VHL/BDR4 ET domain in human MCF7 cells assessed as degradation by measuring fold change in remaining BRD4 level at 10 uM incubated for 24 hrs by immunoblotting analysis (reference value: […]); assay type: cell-based
[16] = target: T1, von Hippel-Lindau disease tumor suppressor/Bromodomain-containing protein 4 (Homo sapiens); test: PROTAC activity at VHL/His-tagged BDR4 ET domain (1 to 470 residues) (unknown origin) transfected in MCF7 cells assessed as degradation by measuring fold change in remaining BRD4 level at 10 uM incubated for 24 hrs by immunoblotting analysis (reference value: […]); assay type: cell-based
[17] = target: T1, von Hippel-Lindau disease tumor suppressor/Bromodomain-containing protein 4 (Homo sapiens); test: PROTAC activity at VHL/His-tagged BDR4 ET domain (601 to 683 residues) (unknown origin) transfected in MCF7 cells assessed as degradation by measuring fold change in remaining BRD4 level at 10 uM incubated for 24 hrs by immunoblotting analysis (reference value: […]); assay type: cell-based

With H-YGRKKRRQRRRRNQKFKCGE-OH as the molecule, how does the Activity [1] read?
Its Activity is “Active”.

What about the inhibition [2] of the same molecule?
Its inhibition is “Active”.

What about the fold change (FC) [3] of the same molecule?
The fold change (FC) was 0.49.

What about the Activity [4] of the same molecule?
Its Activity is “Non-Toxic”.

What about the Activity [5] of the same molecule?
The Activity was “Non-Toxic”.

And the Activity [6]?
The Activity was “inactive”.

What about the Activity [7] of the same molecule?
Its Activity is “Non-Toxic”.

What about the inhibition [8] of the same molecule?
Its inhibition is “Active”.

What about the fold change (FC) [9] of the same molecule?
The fold change (FC) was 0.93.

And the “fold change (FC)” value [10]?
Its value is 0.27.

What about the Activity [11] of the same molecule?
Its Activity is “Active”.

For `CC[C@H](C)[C@H](NC(=O)[C@H](Cc1ccc(O)cc1)NC(=O)[C@@H]1C[C@@H](O)CN1C(=O)[C@H](C)NC(=O)[C@@H](NC(=O)CCCCCNC(=O)[C@H](CCC(=O)O)NC(=O)CNC(=O)[C@H](CS)NC(=O)[C@H](CCCCN)NC(=O)[C@H](Cc1ccccc1)NC(=O)[C@H](CCCCN)NC(=O)[C@H](CCC(N)=O)NC(=O)[C@H](CC(N)=O)NC(=O)[C@H](CCCNC(=N)N)NC(=O)[C@H](CCCNC(=N)N)NC(=O)[C@H](CCCNC(=N)N)NC(=O)[C@H](CCCNC(=N)N)NC(=O)[C@H](CCC(N)=O)NC(=O)[C@H](CCCNC(=N)N)NC(=O)[C@H](CCCNC(=N)N)NC(=O)[C@H](CCCCN)NC(=O)[C@H](CCCCN)NC(=O)[C@H](CCCNC(=N)N)NC(=O)CNC(=O)[C@@H](N)Cc1ccc(O)cc1)[C@@H](C)CC)C(=O)O` (H-YGRKKRRQRRRRNQKFKCGE[Ahx]IA[Hyp]YI-OH), which Activity [1] is on record?
The Activity was “Active”.

What about the inhibition [2] of the same molecule?
Its inhibition is “Active”.

What about the fold change (FC) [12] of the same molecule?
The fold change (FC) was 0.68.

What about the fold change (FC) [13] of the same molecule?
The fold change (FC) was 1.05.

What about the Activity [4] of the same molecule?
Its Activity is “Non-Toxic”.

What about the fold change (FC) [14] of the same molecule?
The fold change (FC) was 0.61.

And the Activity [5]?
The Activity was “Non-Toxic”.

And the Activity [6]?
The Activity was “inactive”.

What about the fold change (FC) [15] of the same molecule?
Its fold change (FC) is 0.26.

What about the Activity [7] of the same molecule?
Its Activity is “Non-Toxic”.

What about the inhibition [8] of the same molecule?
The inhibition was “Active”.

What about the “fold change (FC)” value [10] of the same molecule?
The value was 0.38.

And the Activity [11]?
The Activity was “Active”.

What about the fold change (FC) [16] of the same molecule?
Its fold change (FC) is 1.11.

What about the fold change (FC) [17] of the same molecule?
The fold change (FC) was 0.47.

Source: ChEMBL document CHEMBL5543129, “Peptide Inhibitor Targeting the Extraterminal Domain in BRD4 Potently Suppresses Breast Cancer Both In Vitro and In Vivo” (J Med Chem, 2024)
